Bioassay records from PubChem BioAssay.
ABCG2 inh: inhibitors of human ABCG2 transporter, ABCB1 counter-screen; IgMXP3 cells, JC-1 efflux, flow cytometry; inhibition, % at 6.6 µM; 190,000 compounds, 0.1% hits; AID 1325;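 active means inhibition above 80%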
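material = IgMXP3 (ABCG2) plus far-red-tagged CCRF-Adr (ABCB1) cells | amount = 3 million cells/mL, equal mix of both lines | also added = JC-1 transporter substrate | dosing = one concentration, 6.6 µM final | schedule = 10 min at 25 °C | measured by = flow cytometric JC-1 green MFI at 530 nm | read-out basis = percent efflux inhibition, scaled nicardipine 100% to DMSO 0%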
WT yeast gro inh: growth inhibition of WT yeast, mitochondrial fusion screen; mitochondrial fusion phenotypic screen, WT strain; inhibition, % at 10 µM; 190,000 compounds, 2.1% hits; in the data active means inhibition above about 58%; tested in S. cerevisiae
RAM inhibit: blocks the yeast RAM network; S. cerevisiae dse1pr::URA3 reporter, 5-FOA growth OD615, 2 d; analog-sensitive cbk1-as2 kinase mutant strain; inhibition, % at 50 µM; 190,000 compounds, 1.8% hits;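 active means inhibition above a set limit, 3 SD over mean compound inhibition, cut at about 8.4% in these data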;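 further: inhibition rescues growth on 5-FOA so higher OD means more RAM inhibition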
ABCB1 inh: human ABCB1 inhibition, ABCG2 as counter-screen; P08183; CCRF-Adr cells, JC-1 efflux, flow cytometry; inhibition, % at 6.6 µM; 190,000 compounds, 0.067% hits; AID 1326; in the data active means inhibition above about 40%;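 further: higher value means more JC-1 retained so stronger ABCB1 efflux block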
Lmaj promast: reduces viability of Leishmania major promastigotes; resazurin fluorescence viability; inhibition, % at 10 µM; 200,000 compounds, 9% hits; in the data active means inhibition above about 50%;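 further: promastigotes grown with compound for 44 hours at 28 °C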
Of the large screens only hits and unclear results are named; the others gave an inactive call. Hits are enriched below; roughly 12% of the tested compounds scored in any of these assays.

CCOC(=O)c1oc2ccccc2c1CSc1nnc(-c2ccco2)o1	none
CC(C)c1ccccc1NC(=O)C1CN(S(=O)(=O)c2ccccc2)CCN1S(=O)(=O)c1ccccc1 (centres undefined)	RAM inhibit 8.6
Oc1ccc2n[nH]nc2c1	none
CC1(C)C2CCC1(C)C(OC(=O)CC(=O)O)C2 (centres undefined)	WT yeast gro inh 63.7
CCOC(=O)N1CCN(c2cc(NCCO)c([N+](=O)[O-])c3nonc23)CC1	none
CCN(c1ccccc1)S(=O)(=O)c1cnc[nH]1	WT yeast gro inh 59.4
CC(C)c1ccccc1NC(=S)N1CCN(Cc2ccc3c(c2)OCO3)CC1	Lmaj promast 77
COc1ccc(NS(=O)(=O)c2ccc(NC(=O)c3ccc(N(C)S(C)(=O)=O)cc3)cc2)c(OC)c1	Lmaj promast 54.0
CN1CCN(C(=O)c2ccc(Cl)c(S(=O)(=O)N3CCCCC3)c2)CC1	none
CCOC(=O)C1CCCN(c2c(C(=O)c3ccccc3)cnc3ccccc23)C1 (centres undefined)	WT yeast gro inh 59, Lmaj promast 51
CCn1c(=O)cc(SCC(=O)Nc2ccc(C)cn2)c2ccccc21	none
Fc1ccc(C2=NN(c3ccccc3)C(c3ccco3)C2)cc1 (centres undefined)	none
Cc1ccc2nc(NC(=O)COC(=O)c3ccccn3)sc2c1	none
OCCN1CCN(c2nc(N3CCCCC3)nc(N3CCCCC3)n2)CC1	none
CCCn1c(-c2ccc[nH]c2=O)nc2cc(C)c(C)cc21	none
CC(C)(C)c1ccc(/C=C/C(=O)Nc2ccncc2)cc1	Lmaj promast 87.7
COc1ccc(C)cc1S(=O)(=O)Nc1cc(Cl)ccc1Cl	none
CC1CCC(C(C)C)C(OC(=O)COC(=O)c2cccn2C)C1 (centres undefined)	WT yeast gro inh 74
Cc1ccccc1-n1nc(C)c2cc(C(=O)N3CCN(S(=O)(=O)c4ccc(F)cc4)CC3)sc21	Lmaj promast 52
O=C(NCCc1ccccc1)c1ccc2nc(-c3ccco3)c(-c3ccco3)nc2c1	Lmaj promast 72
CC(C)Cc1cc(CN2CCCC(CO)(Cc3cccc(Cl)c3)C2)[nH]n1 (centres undefined)	Lmaj promast 68
COc1cccc(-c2nnc(NC(=O)c3ccc(Cl)s3)o2)c1	Lmaj promast 54.8
CCCNC(=O)NC(=O)COC(=O)c1ccc(S(=O)(=O)N(C)c2ccccc2OC)cc1	Lmaj promast 73.3
CCNc1nc(NC(C)(C)C)nc(N2CCCCC2)n1	WT yeast gro inh 78, Lmaj promast 95
CC1CCN(CCc2nc3cc(NS(=O)(=O)c4ccc(F)cc4)ccc3n2C)CC1	Lmaj promast 99
O=C(CSc1ccc(-c2cccs2)nn1)c1cccs1	none
O=C(COc1ccc([N+](=O)[O-])cc1)Nc1ccc(CN2CCOCC2)cc1	Lmaj promast 63
COc1ccc(C2CC(c3ccccc3)=NN2C(=O)CSc2ncn[nH]2)cc1 (centres undefined)	none
CCC(CO)[n+]1c(C)cc(/C=C2\Sc3ccccc3N2Cc2ccccc2)cc1C (centres undefined)	WT yeast gro inh 58.5, Lmaj promast 100.4
Cc1cc(Br)cc(C)c1OCCCCN(C)C	Lmaj promast 100
Cc1sc(NC(=O)c2ccco2)c(C(c2cccnc2)N2CCN(CCO)CC2)c1C (centres undefined)	none
CC(C)(C)C(=O)/C(=C\c1ccc([N+](=O)[O-])cc1)n1cncn1	Lmaj promast 100
COc1ccc(-c2cc(C(F)(F)F)nc(N3CCCCCC3)n2)cc1	RAM inhibit 8.7
CN(Cc1ccccc1)c1ccc(S(=O)(=O)N2CCOCC2)cn1	none
c1ccc(OCCCCn2cnc3ccccc32)cc1	none
Cc1ccc2nc(NC(=O)c3cccs3)sc2c1	none
CCn1c(=O)n(CC)c2cc(S(=O)(=O)Nc3c(C)cccc3C)ccc21	Lmaj promast 98.4
COc1ccccc1N1CCN(S(=O)(=O)Cc2ccccc2Cl)CC1	none
COc1cc(OC)cc(-c2cc3nc(C)c(CCC(=O)O)c(C)n3n2)c1	none
CC(=O)Nc1ccc(N(C(=O)Cn2nnc3ccccc32)C(C(=O)NC2CCCC2)c2ccc(O)c(O)c2)cc1 (centres undefined)	none
COc1ccc(NC(=O)c2ccc(NCCCN3CCOCC3)c([N+](=O)[O-])c2)cc1	Lmaj promast 55
Clc1ccc(OCCn2c(-c3ccco3)nc3ccccc32)cc1	WT yeast gro inh 83.0
CCN(CC)S(=O)(=O)c1cccc(-c2cn3cc(C)ccc3n2)c1	Lmaj promast 85
CC1(C)CC(N2CCOCC2)=CC(=[N+]2CCOCC2)C1	none
COc1ccc(-c2csc(-c3cccnc3)n2)cc1C	Lmaj promast 79.8
Cc1nc(NC2=NCN(CCCN3CCOCC3)CN2)nc2c(C)cccc12	Lmaj promast 88.4
COc1ccc(S(=O)(=O)Cc2ccc(C(=O)N3CCN(Cc4ccccc4)CC3)o2)cc1	Lmaj promast 99
O=C(O)c1ccc(-c2nc(-c3ccccc3)cs2)cc1	none
Cc1cccc(C)c1NC(=O)c1ccc([N+](=O)[O-])s1	Lmaj promast 98.8
CN1CCC(=NNC(=O)CSc2ccc(Cl)cc2)CC1	none
O=C1NC(=O)C2(COC(c3cccc([N+](=O)[O-])c3)OC2)S1 (centres undefined)	none
Cc1ccsc1/C=C(\C#N)C(=O)NC1CCS(=O)(=O)C1 (centres undefined)	none
Cc1cc2ncn(CC(O)COC3CCCCC3)c2cc1C (centres undefined)	none
Cc1ccc(CN2CCNC(=O)C2CC(=O)NCCCn2ncc3ccccc32)o1 (centres undefined)	none
CCc1ccc(-c2ccc(SCC(=O)NCC3CCCO3)nn2)cc1 (centres undefined)	none
CC(=O)Nc1ccc(CN2CCCC(C(=O)c3cccc(C(F)(F)F)c3)C2)cc1 (centres undefined)	none
O=C(c1cc2ccccc2o1)N1CCN(c2ccccc2Cl)CC1	WT yeast gro inh 75
O=C(O)c1ccccc1NS(=O)(=O)c1cccc2cccnc12	none
O=C(CCl)Nc1cc(-c2ccccc2)nn1-c1ccccc1	Lmaj promast 98
CCN(Cc1cc2ccccc2[nH]c1=O)C(=O)c1cccnc1	none
Fc1ccccc1-c1csc(=Nc2cccnc2)n1CCCn1ccnc1	Lmaj promast 75.8
COc1ccc(-c2csc(/C(C#N)=C\c3ccc(OC)c([N+](=O)[O-])c3)n2)cc1	Lmaj promast 90.9
O=C(Nc1ncc(Br)s1)C(Cc1ccccc1)n1cccc1 (centres undefined)	WT yeast gro inh 82.3
c1ccc(C2=Nn3c(nnc3-c3cc(-c4ccccc4)n[nH]3)SC2)cc1	RAM inhibit 8.6, Lmaj promast 63
